The structures appear in SMILES notation. pIC50: −log10 of the molar value. Calls of active or inactive are those of the source. No cut-off for these calls is given here.

Data set [1] deals with HepG2. In words: Cytotoxicity against human HepG2 cells after 24 to 72 hrs by MTT assay. Type of data set: functional, cell-based. The method in brief:
(§1)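 HepG2 cells plated in triplicate and treated with a range of compound concentrations. MTT assay run after 24, 48 and 72 h. Data given as mean ± SD of triplicates, with p <0.05 flagged.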
On the technique in general: Tetrazolium assays rely on reduction of a dye to a coloured formazan, in cell work by metabolically active cells.

Data set [2] deals with HepG2. In words: Cytotoxicity against human HepG2 cells at 5 to 15 uM by MTT assay. It counts as functional, cell-based. Conditions: TDE = time-dependent effect. A digest of the protocol: as §1
A further data set deals with PLC-PRF-5. In words: Cytotoxicity against human PLC/PRF/5 cells by MTT assay. Type of data set: functional, cell-based.
The subject of another data set is Huh-7. As to the kind of experiment: Cytotoxicity against human HuH7 cells by MTT assay. Type of data set: functional, cell-based.
The subject of data set [3] is HepG2. As to the kind of experiment: Induction of apoptosis in human HepG2 cells assessed as PARP cleavage after 12 to 48 hrs by MTT assay. Type of data set: functional, cell-based. Conditions: in the assay text read “by Western blotting” for “by MTT assay”. A digest of the protocol: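 HepG2 cells treated with compound over a time course. Whole-cell extract (30 µg protein) resolved on 10% SDS–PAGE; membrane cut by molecular weight, probed for PARP, then probed for β-actin on the same blots as loading control.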

Data set [4] is described as follows: Cytotoxicity against human LO2 cells at 50 uM after 72 hrs by MTT assay. The conditions noted are these: l02, 72 h. Type of data set: cell-based.
Data set [5] has as its target T1, Nuclear factor NF-kappa-B complex (Homo sapiens) (UniProt Q00653+P19838+Q04206). In words: Inhibition of NF-kappaB DNA binding activity in human HepG2 cell nuclear extract at 50 uM by ELISA-based DNA binding assay. Type of data set: protein-complex assay. The conditions noted are these: TDE = time-dependent effect. The method in brief:
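HepG2 cells treated with 50 µM compound over a time course, then nuclear extracts prepared. Extract protein (5 µg) tested in an ELISA-based TransAM NF-κB DNA-binding kit. Representative of two independent experiments.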

Data set [6] deals with T1, Nuclear factor NF-kappa-B complex (Homo sapiens). In words: Inhibition of NF-kappaB in human HepG2 cell extract assessed as reduction in cyclin D1 expression at 50 uM after 12 to 48 hrs by Western blotting. Type of data set: cell-based. A digest of the protocol: (§2)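 HepG2 cells treated with 50 µM compound over a time course. Whole-cell extract (30 µg protein) resolved on 10% SDS–PAGE; membrane cut by molecular weight and probed for cyclin D1, Bcl-2, survivin or C-Myc. Blots stripped and reprobed for β-actin as loading control. Representative of two independent experiments.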
(In western blotting, separated proteins are transferred to a membrane and probed.)

For data set [7] the target is unchanged. In words: Inhibition of NF-kappaB in human HepG2 cell extract assessed as reduction in Bcl-2 expression at 50 uM after 12 to 48 hrs by Western blotting. It counts as cell-based. A digest of the protocol: as §2
Data set [8] has the same target. As to the kind of experiment: Inhibition of NF-kappaB in human HepG2 cell extract assessed as reduction in survivin expression at 50 uM after 12 to 48 hrs by Western blotting. It counts as cell-based. The method in brief: as §2
Data set [9] shares this target. As to the kind of experiment: Inhibition of NF-kappaB in human HepG2 cell extract assessed as reduction in C-Myc expression at 50 uM after 12 to 48 hrs by Western blotting. Type of data set: cell-based. A digest of the protocol: as §2
The subject of data set [10] is HepG2. As to the kind of experiment: Antiinvasive activity in CXCL12-induced human HepG2 cells at 50 uM after 8 hrs by matrigel invasion assay.
In data set [11] the test system is HepG2. As to the kind of experiment: Antiinvasive activity in CXCL12-induced human HepG2 cells at 50 uM after 8 hrs by in vitro migration assay.
In data set [12] the target is T1, Nuclear factor NF-kappa-B complex (Homo sapiens). As to the kind of experiment: Inhibition of NF-kappaB in human HepG2 cell extract assessed as reduction in MMP12 expression at indicated concentrations by Western blotting.

T1 sequence (P19838 whole entry, looked up): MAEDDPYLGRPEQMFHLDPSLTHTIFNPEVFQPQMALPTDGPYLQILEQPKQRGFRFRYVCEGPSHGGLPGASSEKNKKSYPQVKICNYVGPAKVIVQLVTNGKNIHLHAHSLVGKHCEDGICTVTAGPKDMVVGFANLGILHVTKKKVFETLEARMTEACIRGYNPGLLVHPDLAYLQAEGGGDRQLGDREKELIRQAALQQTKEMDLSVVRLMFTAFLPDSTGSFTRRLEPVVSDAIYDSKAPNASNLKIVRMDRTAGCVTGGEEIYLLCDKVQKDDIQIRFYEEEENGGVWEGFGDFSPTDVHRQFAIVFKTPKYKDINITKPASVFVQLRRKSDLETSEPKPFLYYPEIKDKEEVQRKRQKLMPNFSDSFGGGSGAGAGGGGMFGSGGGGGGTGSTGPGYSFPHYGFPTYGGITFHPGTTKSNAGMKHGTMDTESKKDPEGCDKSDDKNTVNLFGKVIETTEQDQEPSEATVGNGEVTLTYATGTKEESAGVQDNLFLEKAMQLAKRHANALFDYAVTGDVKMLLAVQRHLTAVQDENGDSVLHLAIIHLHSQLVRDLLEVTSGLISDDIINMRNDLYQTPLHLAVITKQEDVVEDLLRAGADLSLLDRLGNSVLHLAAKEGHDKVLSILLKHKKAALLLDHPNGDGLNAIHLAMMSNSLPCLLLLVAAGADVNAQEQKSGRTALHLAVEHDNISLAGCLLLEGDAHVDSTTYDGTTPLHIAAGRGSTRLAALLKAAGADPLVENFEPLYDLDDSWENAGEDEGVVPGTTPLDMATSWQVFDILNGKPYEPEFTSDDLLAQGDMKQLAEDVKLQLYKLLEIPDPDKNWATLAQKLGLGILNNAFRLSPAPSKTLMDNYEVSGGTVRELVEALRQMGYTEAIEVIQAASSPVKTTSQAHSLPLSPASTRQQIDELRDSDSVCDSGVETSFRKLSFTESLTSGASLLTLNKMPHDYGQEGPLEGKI
T1 sequence (Q00653 whole entry, looked up): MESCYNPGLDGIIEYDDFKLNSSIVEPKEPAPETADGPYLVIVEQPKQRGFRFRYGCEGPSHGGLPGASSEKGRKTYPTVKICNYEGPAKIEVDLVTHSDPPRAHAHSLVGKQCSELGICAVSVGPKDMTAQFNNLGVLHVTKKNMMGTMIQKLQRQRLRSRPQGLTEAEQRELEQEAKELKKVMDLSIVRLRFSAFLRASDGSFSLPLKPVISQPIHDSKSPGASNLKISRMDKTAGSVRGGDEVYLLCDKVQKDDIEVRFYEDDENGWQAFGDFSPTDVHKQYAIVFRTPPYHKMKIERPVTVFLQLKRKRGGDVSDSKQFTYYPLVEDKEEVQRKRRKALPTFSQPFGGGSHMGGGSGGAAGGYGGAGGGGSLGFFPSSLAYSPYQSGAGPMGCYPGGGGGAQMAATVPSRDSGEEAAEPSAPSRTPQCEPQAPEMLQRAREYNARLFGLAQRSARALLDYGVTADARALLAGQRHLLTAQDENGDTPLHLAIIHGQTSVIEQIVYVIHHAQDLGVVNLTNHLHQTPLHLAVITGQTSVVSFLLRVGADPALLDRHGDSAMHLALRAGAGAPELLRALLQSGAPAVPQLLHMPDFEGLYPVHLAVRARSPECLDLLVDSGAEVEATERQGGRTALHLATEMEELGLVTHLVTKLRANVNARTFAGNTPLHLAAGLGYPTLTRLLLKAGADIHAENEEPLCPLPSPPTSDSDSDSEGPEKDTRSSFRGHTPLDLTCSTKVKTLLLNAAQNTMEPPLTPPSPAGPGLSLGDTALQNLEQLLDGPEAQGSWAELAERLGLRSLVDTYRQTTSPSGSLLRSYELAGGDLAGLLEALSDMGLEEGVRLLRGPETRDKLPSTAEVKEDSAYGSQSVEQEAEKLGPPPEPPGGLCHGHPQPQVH
T1 sequence (Q04206 whole entry, looked up): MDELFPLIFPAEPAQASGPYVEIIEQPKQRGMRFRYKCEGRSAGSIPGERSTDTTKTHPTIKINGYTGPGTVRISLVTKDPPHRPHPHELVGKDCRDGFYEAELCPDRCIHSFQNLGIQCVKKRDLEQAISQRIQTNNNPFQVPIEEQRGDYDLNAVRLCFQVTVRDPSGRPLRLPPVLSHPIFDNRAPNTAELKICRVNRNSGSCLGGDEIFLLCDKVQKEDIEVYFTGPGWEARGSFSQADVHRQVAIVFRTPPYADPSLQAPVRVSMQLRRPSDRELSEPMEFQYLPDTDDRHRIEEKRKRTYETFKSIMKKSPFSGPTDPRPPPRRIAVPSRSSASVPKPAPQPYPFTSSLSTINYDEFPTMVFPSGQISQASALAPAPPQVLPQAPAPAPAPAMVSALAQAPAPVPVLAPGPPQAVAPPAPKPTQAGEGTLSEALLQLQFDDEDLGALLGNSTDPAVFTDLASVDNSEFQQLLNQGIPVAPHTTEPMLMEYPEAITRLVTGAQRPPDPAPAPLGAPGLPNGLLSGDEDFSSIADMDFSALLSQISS

Broadly, the pIC50 is the negative decadic logarithm of the IC50, by convention in mol/L. Turning to `CN(C)C(=S)SCc1cc(=O)oc2c1ccc1ccccc12`, in the data set on HepG2 [1], the pIC50 is 4.19.
For `CCOC(=O)Nc1ccc2c(CSC(=S)N3CCCC3)cc(=O)oc2c1`, the Activity result is “tde” with HepG2 [2]; “Dose-dependent effect” in the data set with HepG2 [1]; “Dose-dependent effect” in the data set on PLC-PRF-5; “Dose-dependent effect” with Huh-7; “Non-toxic” in data set [4]; “tde” in data set [5]. In the data set with HepG2 [1], this compound gave a negative-log IC50 (pIC50) of 4.83. Further, the outcome (in the data set with HepG2 [3]; in data set [6]; in [7]; in [8]; in data set [9]; in the data set with HepG2 [10]) was Active. The result (in the data set with HepG2 [11]; in data set [12]) was Active.
For `O=c1cc(CSC(=S)N2CCCC2)c2cc(F)ccc2o1`, in the data set with HepG2 [1], the negative-log IC50 (pIC50) was 4.18.
The same measure, in the same setting: under `CCOC(=O)Nc1ccc2c(CSC(=S)N(C)C)cc(=O)oc2c1` stands 4.18.
Same read-out and setting: under `Cc1ccc2oc(=O)cc(CSC(=S)N(C)C)c2c1` stands 4.18.
On to `O=c1cc(CSC(=S)N2CCCC2)c2ccc3ccccc3c2o1`, for which the pIC50 in the data set with HepG2 [1] is 4.21. This pIC50 and that of the compound before are within 0.2 log units of each other.
Still for that read-out and setting: under `O=c1cc(CSC(=S)N2CCCC2)c2ccc(Cl)cc2o1` stands 4.22; under `COC(=O)Nc1ccc2c(CSC(=S)N(C)C)cc(=O)oc2c1`, 4.21; under `CN(C)C(=S)SCc1cc(=O)oc2ccc(F)cc12`, 4.23.
`COc1ccc2oc(=O)cc(CSC(=S)N(C)C)c2c1` gave a negative-log IC50 (pIC50) with HepG2 [1] of 4.22.
Still for that read-out and setting: under `Cc1cc(C)c2c(CSC(=S)N(C)C)cc(=O)oc2c1` stands 4.20; under `COc1ccc2oc(=O)cc(CSC(=S)N3CCCC3)c2c1`, 4.27.
On the same count and under the same terms, under `O=c1cc(CSC(=S)N2CCCC2)c2ccc(F)cc2o1` stands 4.20.
Still for that read-out and setting: under `COc1ccc2c(CSC(=S)N3CCCC3)cc(=O)oc2c1` stands 4.21.

(Values after ChEMBL document CHEMBL3392987, “Novel synthetic coumarins that targets NF-κB in Hepatocellular carcinoma” (Bioorg Med Chem Lett, 2015).)
